Measured values pooled from the literature.
Protocols differ between the studies behind these lines.
Matrix: plasma

SMILES	species	route	dose	setting	endpoint	result
CCOC(=O)c1c(NC(=O)CNC(C)C)sc2c1CCCCC2	male mouse	intraperitoneal	100 mg/kg	single dose	AUC(0-t)	19300 ng·h/mL
CC(C)=CCC[C@](C)(O[C@@H]1O[C@H](CO)[C@@H](O)[C@H](O)[C@H]1O)[C@H]1CC[C@]2(C)[C@@H]1[C@H](O)C[C@@H]1[C@@]3(C)CC[C@H](O)C(C)(C)[C@@H]3CC[C@]12C	mouse	oral	10 mg/kg		AUC(0-t)	655 ng·h/mL
O=C1CCC(N2Cc3c(ccc4c3OCC43CCN(Cc4ccccc4)CC3)C2=O)C(=O)N1 (stereo not drawn)	male CD-1 mouse	oral	3 mg/kg		AUC(0-inf)	1340 ng·h/mL
CC(C)[C@]12O[C@H]1[C@@H]1O[C@]13[C@]1(O[C@H]1C[C@H]1C4=C(CC[C@@]13C)C(=O)OC4)[C@@H]2O	SCID mouse	intravenous	0.6 mg/kg		AUC(0-inf)	619 ng·h/mL
C[C@@H](O)[C@@H]1NC(=O)CNC(=O)[C@H](Cc2c[nH]cn2)NC(=O)[C@H](Cc2c[nH]c3ccccc23)NC(=O)[C@H](CC(N)=O)NC(=O)CNC(=O)C[C@@H](C(=O)N[C@@H](Cc2c[nH]c3ccccc23)C(=O)N[C@@H](Cc2ccccc2)C(=O)N[C@@H](Cc2ccccc2)C(=O)N[C@@H](CC(N)=O)C(=O)N[C@@H](Cc2ccc(O)cc2)C(=O)N[C@@H](Cc2ccc(O)cc2)C(=O)N[C@@H](Cc2c[nH]c3ccccc23)C(=O)O)NC(=O)[C@@H]2CCCN2C(=O)[C@H](CO)NC1=O	mouse	intravenous	3 mg/kg		AUC(0-t)	35100 ng·h/mL
CC[C@H](C)[C@H](NC(=O)[C@H](Cc1ccccc1)NC(=O)[C@H](CCC(=O)O)NC(=O)[C@H](CCCCN)NC(=O)[C@H](C)NC(=O)[C@H](C)NC(=O)[C@H](CCC(N)=O)NC(=O)CNC(=O)[C@H](CCC(=O)O)NC(=O)[C@H](CC(C)C)NC(=O)[C@H](Cc1ccc(O)cc1)NC(=O)[C@H](CO)NC(=O)[C@H](CO)NC(=O)[C@@H](NC(=O)[C@H](CC(=O)O)NC(=O)[C@H](CO)NC(=O)[C@@H](NC(=O)[C@H](Cc1ccccc1)NC(=O)[C@@H](NC(=O)CNC(=O)[C@H](CCC(=O)O)NC(=O)[C@H](C)NC(=O)N(N)Cc1c[nH]cn1)[C@@H](C)O)[C@@H](C)O)C(C)C)C(=O)N[C@@H](C)C(=O)N[C@@H](Cc1c[nH]c2ccccc12)C(=O)N[C@@H](CC(C)C)C(=O)N[C@H](C(=O)N[C@@H](CCCNC(=N)N)C(=O)NCC(=O)N[C@@H](CCCNC(=N)N)C(=O)NCC(=O)O)C(C)C	male CD-1 mouse	intravenous	1 mg/kg	single dose	AUC(0-t)	2390 ng·h/mL
CN(C)C1(CNC(=O)c2ccc3c(c2)CCN3C(=O)c2ccccc2)CCOCC1	male CD-1 mouse	intraperitoneal	30 mg/kg		AUC(0-inf)	246 ng·h/mL
COc1cc(C(=O)c2nc(-c3cccc4[nH]ccc34)c[nH]2)cc(OC)c1OC	male CD-1 mouse	intraperitoneal	15 mg/kg		AUC(0-t)	1510 ng·h/mL
N=C(N)NCCC[C@H](NC(=O)[C@H](Cc1ccccc1)NC(=O)[C@H](CCC(N)=O)NC(=O)OCc1ccccc1)C(=O)c1nccs1	female C57BL/6 mouse	intravenous	5 mg/kg		AUC(0-t)	1180 ng·h/mL
